We go through 25 molecules from ChEMBL document CHEMBL1124104, “(Acyloxy)benzophenones and (acyloxy)-4-pyrones. A new class of inhibitors of human neutrophil elastase” (J Med Chem, 1988).

Usually IC50 stands for the concentration at which inhibition is half-maximal. Read a high IC50 as weaker potency in that assay. A word on the inhibition: it is the drop in the measured response relative to a control, in per cent. A low value points to a response near the control.

The target of one test is T1, Neutrophil elastase (Homo sapiens, UniProt P08246).
T1 sequence (P08246 whole entry): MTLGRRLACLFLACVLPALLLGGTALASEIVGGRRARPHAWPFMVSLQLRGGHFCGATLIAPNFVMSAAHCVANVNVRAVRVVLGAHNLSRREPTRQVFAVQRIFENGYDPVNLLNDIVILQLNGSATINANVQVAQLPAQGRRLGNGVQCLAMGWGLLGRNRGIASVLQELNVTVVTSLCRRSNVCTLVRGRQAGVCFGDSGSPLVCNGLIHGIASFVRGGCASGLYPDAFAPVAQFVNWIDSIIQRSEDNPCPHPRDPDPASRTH
The experiment in a line: Inhibitory activity against human leukocyte elastase at 10e-6 M.
Take `CC(C)(C)C(=O)Oc1ccccc1C(=O)c1ccccc1OC(=O)C(C)(C)C`: the IC50 was determined as 8 µM.

Molecule `CC(C)(C)C(=O)Oc1coc(COC(=O)c2ccc(-c3ccccc3)cc2)cc1=O` gave a concentration for half-maximal inhibition (IC50) of 1.9 µM.

`CCCCCCC/C=C/CCCCCCCCC(=O)Oc1coc(COC(=O)CCCCCCC/C=C/CCCCCCCC)cc1=O` showed an IC50 of 6.1 µM.

Molecule `CC(C)(C)C(=O)Oc1ccc(C(OC(=O)CCC(=O)O)c2ccc(OC(=O)C(C)(C)C)cc2)cc1` gave an IC50 of 3 µM.

`CC(C)(C)C(=O)Oc1ccc(C(O)c2ccc(OC(=O)C(C)(C)C)cc2)cc1` had an IC50 of 1.5 µM.

In turn, `CC(CO)Cc1cc(C(=O)c2ccccc2)ccc1OC(=O)C(C)(C)C` (stereo not drawn) returned an IC50 of 1.5 µM.

For the molecule `CCC(=O)Oc1ccc(C(=O)c2ccccc2)cc1`, the IC50 was 6.2 µM.

Molecule `CC(C)(C)C(=O)Oc1coc(COC(c2ccccc2)(c2ccccc2)c2ccccc2)cc1=O` came in with an IC50 of 1 µM.

As to `CC(C)(C)C(=O)Oc1ccccc1C(=O)OCc1cc(=O)c(OC(=O)C(C)(C)C)co1`, half-maximal inhibition (IC50) required 5.4 µM.

The next test deals with T1, Neutrophil elastase. The experiment in a line: Inhibitory activity against human leukocyte elastase at 10e-8 M.
Regarding `CCCCCCCCCCCCCCCCCC(=O)OCc1cc(=O)c(OC(=O)C(C)C)co1`, the IC50 turned out to be 72 nM.

Another test has as its target T2, Neutrophil elastase (Homo sapiens) (UniProt P08246).
T2 sequence (whole entry): T1 sequence (P08246 whole entry)
The experiment in a line: Inhibitory activity against [14C]elastin hydrolysis at 1 uM concentration and 2 hr. The procedure, abridged:
(§1)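 Elastase digestion of [¹⁴C]elastin, quantitated by radiolabel release (method of Bielefeld et al.). Substrate, inhibitor and elastase were all present for the whole run, and % inhibition was read at 1, 2 and 3 h.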
As for `CC(C)(C)C(=O)Oc1ccc(C(=O)c2ccc(OC(=O)C(C)(C)C)cc2OC(=O)C(C)(C)C)cc1`, the inhibition is 63%.

The target of a further test is T2, Neutrophil elastase (Homo sapiens). Briefly: Inhibitory activity against [14C]-Elastin hydrolysis at 2 uM concentration and 2 hr. In short, it runs like this: as §1
As to `CC(C)(C)C(=O)Oc1ccc(C(=O)c2ccc(OC(=O)C(C)(C)C)cc2OC(=O)C(C)(C)C)cc1`, the inhibition turned out to be 81%.

The next test shares this target. Briefly: Inhibitory activity against [14C]elastin hydrolysis at 2 uM concentration and 1h. In short, it runs like this: as §1
Regarding `CC(C)(C)C(=O)Oc1ccc(C(=O)c2ccc(OC(=O)C(C)(C)C)cc2OC(=O)C(C)(C)C)cc1`, the inhibition was 81%.

The target is the same in the next test. The experiment in a line: Inhibitory activity against [14C]elastin hydrolysis at 1 uM concentration and 3h. In short, it runs like this: as §1
In turn, `CC(C)(C)C(=O)Oc1ccc(C(=O)c2ccc(OC(=O)C(C)(C)C)cc2OC(=O)C(C)(C)C)cc1` registered an inhibition of 47%.

The target in a further test is T1, Neutrophil elastase. The experiment in a line: Inhibitory activity against human leukocyte elastase at 10e-9 M. In short, it runs like this: (§2)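 HLE activity followed as rise in absorbance at 410 nm from nitroanilide release; substrate (methoxysuccinyl)Ala-Ala-Pro-Val nitroanilide at 10⁻⁴ M. Run in 0.2 M Tris, pH 8.0, 30 °C. Inhibitors and substrate dissolved in DMSO, which made up 10% of the final medium. Enzyme titrated to give 0.12 OD unit/min per 10 mm path.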
For `C=C(C)C(=O)Oc1ccc(C(=O)c2ccccc2)cc1`, the IC50 was determined as 1900 nM.

In the next test the target is T1, Neutrophil elastase. The experiment in a line: Inhibitory activity against human leukocyte elastase at 10e-4 M. In short, it runs like this:
as §2
As to `CCCCCCCCCCCCCCCC(=O)OCc1cc(=O)c(O)co1`, the IC50 was 100 µM.

A further test deals with T1, Neutrophil elastase. Briefly: Inhibitory activity against human leukocyte elastase; No inhibition at 1x10E-2 M. In short, it runs like this: as §2
`O=C1CCc2cc(C(=O)c3ccccc3)ccc2O1`: the IC50 result was “No inhibition”.

For `CC1(C)C(=O)Oc2ccc(C(=O)c3ccccc3)cc21`, the IC50 result is reported as “No inhibition”.

Turning to `CC1Cc2cc(C(=O)c3ccccc3)ccc2OC1=O` (stereo not drawn), the IC50 result is “No inhibition”.

Take `CC1(C)Cc2cc(C(=O)c3ccccc3)ccc2OC1=O`: the IC50 entry is given as “No inhibition”.

For the molecule `CC1C(=O)Oc2ccc(C(=O)c3ccccc3)cc21` (stereo not drawn), the IC50 entry is recorded as “No inhibition”.

A further test deals with T2, Neutrophil elastase (Homo sapiens). Briefly: Inhibitory activity against [14C]elastin hydrolysis at 0.5 uM concentration and 3h. In short, it runs like this:
as §1
The molecule `CC(C)(C)C(=O)Oc1ccc(C(=O)c2ccc(OC(=O)C(C)(C)C)cc2OC(=O)C(C)(C)C)cc1` came in with an inhibition of 6%.

For another test the target is unchanged. Briefly: Inhibitory activity against [14C]-Elastin hydrolysis at 2 uM concentration and 3h. In short, it runs like this: as §1
Molecule `CC(C)(C)C(=O)Oc1ccc(C(=O)c2ccc(OC(=O)C(C)(C)C)cc2OC(=O)C(C)(C)C)cc1` yielded an inhibition of 76%.

For another test the target is unchanged. Briefly: Inhibitory activity against [14C]elastin hydrolysis at 1 uM concentration and 1h. In short, it runs like this:
as §1
Take `CC(C)(C)C(=O)Oc1ccc(C(=O)c2ccc(OC(=O)C(C)(C)C)cc2OC(=O)C(C)(C)C)cc1`: the inhibition came to 45%.

For a further test the target is unchanged. Briefly: Inhibitory activity against [14C]elastin hydrolysis at 0.5 uM concentration and 1h. The procedure, abridged: as §1
With `CC(C)(C)C(=O)Oc1ccc(C(=O)c2ccc(OC(=O)C(C)(C)C)cc2OC(=O)C(C)(C)C)cc1`, the inhibition amounted to 20%.

A further test has the same target. The experiment in a line: Inhibitory activity against [14C]-Elastin hydrolysis at 0.5 uM concentration and 2 hr. In short, it runs like this:
as §1
`CC(C)(C)C(=O)Oc1ccc(C(=O)c2ccc(OC(=O)C(C)(C)C)cc2OC(=O)C(C)(C)C)cc1` displayed an inhibition of 19%.

In a further test the target is T1, Neutrophil elastase. Briefly: Inhibitory activity against human leukocyte elastase at 10e-5 M. In short, it runs like this:
as §2
`CC(=O)NC(C)(C)C(=O)Oc1ccc(C(=O)c2ccccc2)cc1` showed an IC50 of 19 µM.

`CC(C(=O)O)c1cc(C(=O)c2ccccc2)ccc1OC(=O)C(C)(C)C` (stereo not drawn) displayed an IC50 of 12 µM.

As to `CC(C)(C)C(=O)OCc1cc(=O)c(OC(=O)C(C)(C)C)co1`, the IC50 turned out to be 36 µM.

In turn, `CC(C)(C)C(=O)Oc1coc(COC2CCOCC2)cc1=O` showed an IC50 of 43 µM.

`O=C(c1ccccc1)c1ccc(OC(=O)C2CCCCC2)cc1` showed an IC50 of 20 µM.

Molecule `CCCCCCCC/C=C/CCCCCCCC(=O)OCc1cc(=O)c(OC(=O)[C@]23C[C@H]4C[C@H](C[C@H](C4)C2)C3)co1` had an IC50 of 80 µM.

`CC(=O)Oc1ccc(C(=O)c2ccccc2)cc1` had an IC50 of 16 µM.
